≈ marks a conversion by molar mass, not a printed value. Calls of active or inactive are those of the source. The calls are words filed in the database; no cut-off is given here.
What was measured:
Trichoderma viride [1] = experiment: Antifungal activity against Trichoderma viride MTCC 1107 assessed as zone of inhibition at 20 uM after 48 hrs by disc diffusion method; assay type: functional; settings: MTCC 1107, 48 h, read-out: IZ
How it was run: (§1)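 Spores from 4-day potato dextrose agar cultures, suspended in sterile water at 1.5 × 10⁵ CFU/mL. 0.2 mL was spread on potato dextrose agar. 5 mm filter-paper discs soaked with test compound were laid on the lawn. Incubation was 48 h at 28 °C, then the inhibition zone was measured in mm. Fluconazole was the positive control and acetone the negative control.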

Curvularia lunata [2] = experiment: Antifungal activity against Curvularia lunata MTCC 581 assessed as zone of inhibition at 80 uM after 48 hrs by disc diffusion method; assay type: functional; settings: MTCC 581, 48 h, read-out: IZ; how it was run: as §1
Aspergillus niger [3] = experiment: Antifungal activity against Aspergillus niger MTCC 1108 assessed as zone of inhibition at 80 uM after 48 hrs by disc diffusion method; assay type: functional; settings: MTCC 1108, 48 h, read-out: IZ; how it was run: as §1
Pseudomonas aeruginosa [4] = experiment: Antimicrobial activity against Pseudomonas aeruginosa ATCC 15499 after 24 hrs by broth micro serial dilution method; assay type: functional; settings: ATCC 15499, 24 h
How it was run: (§2)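 This was broth microdilution in autoclaved Mueller-Hinton broth. 150 µL of compound per well was serially diluted […], and 50 µL of test organism was added. Plates were incubated 24 h at 37 °C and optical density was read.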

Pseudomonas aeruginosa [5] = experiment: Antimicrobial activity against Pseudomonas aeruginosa ATCC 15499 assessed as diameter of inhibition zone at 80 uM after 24 hrs by Kirby -Baur disc diffusion method; assay type: functional; settings: ATCC 15499, 24 h, read-out: DIZ
How it was run: (§3)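 Kirby-Bauer disc diffusion was used. Acetone stocks (160 µM) were serially doubled down to 80, 40 and 20 µM. 4 µL of each went onto 5 mm sterile paper discs, which were dried 30 min at 50 °C. Inoculum was 1.5 × 10⁸ CFU/mL diluted to 3 × 10² CFU/mL, and 50 µL was spread on Mueller-Hinton agar. After 24 h at 37 °C the inhibition-zone diameter was measured. Ciprofloxacin served as positive control.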

Trichoderma viride [6] = experiment: Antifungal activity against Trichoderma viride MTCC 1107 assessed as zone of inhibition at 40 uM after 48 hrs by disc diffusion method; assay type: functional; settings: MTCC 1107, 48 h, read-out: IZ; how it was run: as §1
Escherichia coli [7] = experiment: Antimicrobial activity against Escherichia coli ATCC 35218 assessed as diameter of inhibition zone at 20 uM after 24 hrs by Kirby -Baur disc diffusion method; assay type: functional; settings: ATCC 35218, 24 h, read-out: DIZ; how it was run: as §3
Escherichia coli [8] = experiment: Antimicrobial activity against Escherichia coli ATCC 35218 after 24 hrs by broth micro serial dilution method; assay type: functional; settings: ATCC 35218, 24 h; how it was run: as §2
Escherichia coli [9] = experiment: Antimicrobial activity against Escherichia coli ATCC 35218 assessed as diameter of inhibition zone at 80 uM after 24 hrs by Kirby -Baur disc diffusion method; assay type: functional; settings: ATCC 35218, 24 h, read-out: DIZ; how it was run: as §3
Bacillus cereus [10] = experiment: Antimicrobial activity against Bacillus cereus MTCC 7350 after 24 hrs by broth micro serial dilution method; assay type: functional; settings: MTCC 7350, 24 h; how it was run: as §2
Staphylococcus aureus [11] = experiment: Antimicrobial activity against Staphylococcus aureus ATCC 11632 assessed as diameter of inhibition zone at 40 uM after 24 hrs by Kirby -Baur disc diffusion method; assay type: functional; settings: ATCC 11632, 24 h, read-out: DIZ; how it was run: as §3
HeLa = experiment: Cytotoxicity against human HeLa cells after 24 hrs by MTT assay; assay type: functional, cell-based
How it was run: (§4)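 The MTT assay seeded 5 × 10⁴ cells per well and grew them 24 h in RPMI 1640 with compound at 2.5–200 µM. Medium without cells was the blank and adriamycin the positive control. MTT was added for 4 h at 37 °C, formazan was solubilised, and absorbance was read at 570 nm. IC50 is the concentration that cuts viability 50% against untreated cells.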

Mus musculus = experiment: Antiinflammatory activity in mouse assessed as inhibition of carrageenan-induced increase in paw volume at 200 mg/kg administered 1 hr prior to carrageenan challenge measured after 3 hrs relative to control; assay type: functional
How it was run: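 Mice were fasted 2 h and placed in groups of five. Controls received saline i.p. Phenylbutazone was given at 100 mg/kg i.p., curcumin at 200 mg/kg i.p., and derivatives at 200 mg/kg. After 1 h, 0.1 mL of 1% carrageenan in saline was injected subplantar into the right hind paw. Paw volume was followed by plethysmometer for 3 h, and % inhibition was calculated as (Vc − Vt)/Vc × 100.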

Aspergillus flavus [12] = experiment: Antifungal activity against Aspergillus flavus MTCC 1021 assessed as zone of inhibition at 20 uM after 48 hrs by disc diffusion method; assay type: functional; how it was run: as §1
Curvularia lunata [13] = experiment: Antifungal activity against Curvularia lunata MTCC 581 after 48 hrs; assay type: functional; settings: MTCC 581, 48 h
Bacillus cereus [14] = experiment: Antimicrobial activity against Bacillus cereus MTCC 7350 assessed as diameter of inhibition zone at 20 uM after 24 hrs by Kirby -Baur disc diffusion method; assay type: functional; settings: MTCC 7350, 24 h, read-out: DIZ; how it was run: as §3
Aspergillus niger [15] = experiment: Antifungal activity against Aspergillus niger MTCC 1108 assessed as zone of inhibition at 20 uM after 48 hrs by disc diffusion method; assay type: functional; settings: MTCC 1108, 48 h, read-out: IZ; how it was run: as §1
Bacillus cereus [16] = experiment: Antimicrobial activity against Bacillus cereus MTCC 7350 assessed as diameter of inhibition zone at 40 uM after 24 hrs by Kirby -Baur disc diffusion method; assay type: functional; settings: MTCC 7350, 24 h, read-out: DIZ; how it was run: as §3
Aspergillus niger [17] = experiment: Antifungal activity against Aspergillus niger MTCC 1108 after 48 hrs; assay type: functional; settings: MTCC 1108, 48 h
Staphylococcus aureus [18] = experiment: Antimicrobial activity against Staphylococcus aureus ATCC 11632 assessed as diameter of inhibition zone at 80 uM after 24 hrs by Kirby -Baur disc diffusion method; assay type: functional; settings: ATCC 11632, 24 h, read-out: DIZ; how it was run: as §3
Curvularia lunata [19] = experiment: Antifungal activity against Curvularia lunata MTCC 581 assessed as zone of inhibition at 40 uM after 48 hrs by disc diffusion method; assay type: functional; settings: MTCC 581, 48 h, read-out: IZ; how it was run: as §1
Aspergillus flavus [20] = experiment: Antifungal activity against Aspergillus flavus MTCC 1021 assessed as zone of inhibition at 40 uM after 48 hrs by disc diffusion method; assay type: functional; settings: MTCC 1021, 48 h, read-out: IZ; how it was run: as §1
QG-56 = experiment: Cytotoxicity against human QG56 cells after 24 hrs by MTT assay; assay type: functional, cell-based; how it was run: as §4
Pseudomonas aeruginosa [21] = experiment: Antimicrobial activity against Pseudomonas aeruginosa ATCC 15499 assessed as diameter of inhibition zone at 40 uM after 24 hrs by Kirby -Baur disc diffusion method; assay type: functional; settings: ATCC 15499, 24 h, read-out: DIZ; how it was run: as §3
Escherichia coli [22] = experiment: Antimicrobial activity against Escherichia coli ATCC 35218 assessed as diameter of inhibition zone at 40 uM after 24 hrs by Kirby -Baur disc diffusion method; assay type: functional; settings: ATCC 35218, 24 h, read-out: DIZ; how it was run: as §3
HepG2 = experiment: Cytotoxicity against human HepG2 cells after 24 hrs by MTT assay; assay type: functional, cell-based; how it was run: as §4
Salmonella typhi [23] = experiment: Antimicrobial activity against Salmonella typhi ATCC 23564 after 24 hrs by broth micro serial dilution method; assay type: functional, Salmonella enterica subsp. enterica serovar Typhi; settings: Salmonella enterica, ATCC 23564, 24 h
Salmonella typhi [24] = experiment: Antimicrobial activity against Salmonella typhi ATCC 23564 assessed as diameter of inhibition zone at 40 uM after 24 hrs by Kirby -Baur disc diffusion method; assay type: functional, Salmonella enterica subsp. enterica serovar Typhi; settings: Salmonella enterica, ATCC 23564, 24 h; read-out: DIZ
Curvularia lunata [25] = experiment: Antifungal activity against Curvularia lunata MTCC 581 assessed as zone of inhibition at 20 uM after 48 hrs by disc diffusion method; assay type: functional; settings: MTCC 581, 48 h, read-out: IZ; how it was run: as §1
Aspergillus niger [26] = experiment: Antifungal activity against Aspergillus niger MTCC 1108 assessed as zone of inhibition at 40 uM after 48 hrs by disc diffusion method; assay type: functional; settings: MTCC 1108, 48 h, read-out: IZ; how it was run: as §1
Aspergillus flavus [27] = experiment: Antifungal activity against Aspergillus flavus MTCC 1021 after 48 hrs; assay type: functional; settings: MTCC 1021, 48 h
Staphylococcus aureus [28] = experiment: Antimicrobial activity against Staphylococcus aureus ATCC 11632 after 24 hrs by broth micro serial dilution method; assay type: functional; settings: ATCC 11632, 24 h; how it was run: as §2
Pseudomonas aeruginosa [29] = experiment: Antimicrobial activity against Pseudomonas aeruginosa ATCC 15499 assessed as diameter of inhibition zone at 20 uM after 24 hrs by Kirby -Baur disc diffusion method; assay type: functional; how it was run: as §3
Aspergillus flavus [30] = experiment: Antifungal activity against Aspergillus flavus MTCC 1021 assessed as zone of inhibition at 80 uM after 48 hrs by disc diffusion method; assay type: functional; settings: MTCC 1021, 48 h, read-out: IZ; how it was run: as §1
Bacillus cereus [31] = experiment: Antimicrobial activity against Bacillus cereus MTCC 7350 assessed as diameter of inhibition zone at 80 uM after 24 hrs by Kirby -Baur disc diffusion method; assay type: functional; settings: MTCC 7350, 24 h, read-out: DIZ; how it was run: as §3
HCT-116 = experiment: Cytotoxicity against human HCT116 cells after 24 hrs by MTT assay; assay type: functional, cell-based; how it was run: as §4
Staphylococcus aureus [32] = experiment: Antimicrobial activity against Staphylococcus aureus ATCC 11632 assessed as diameter of inhibition zone at 20 uM after 24 hrs by Kirby -Baur disc diffusion method; assay type: functional; settings: ATCC 11632, 24 h, read-out: DIZ; how it was run: as §3
Trichoderma viride [33] = experiment: Antifungal activity against Trichoderma viride MTCC 1107 assessed as zone of inhibition at 80 uM after 48 hrs by disc diffusion method; assay type: functional; settings: MTCC 1107, 48 h, read-out: IZ; how it was run: as §1
Salmonella typhi [34] = experiment: Antimicrobial activity against Salmonella typhi ATCC 23564 assessed as diameter of inhibition zone at 80 uM after 24 hrs by Kirby -Baur disc diffusion method; assay type: functional, Salmonella enterica subsp. enterica serovar Typhi; settings: Salmonella enterica, ATCC 23564, 24 h; read-out: DIZ
Salmonella typhi [35] = experiment: Antimicrobial activity against Salmonella typhi ATCC 23564 assessed as diameter of inhibition zone at 20 uM after 24 hrs by Kirby -Baur disc diffusion method; assay type: functional, Salmonella enterica subsp. enterica serovar Typhi; settings: Salmonella enterica, ATCC 23564, 24 h; read-out: DIZ
Trichoderma viride [36] = experiment: Antifungal activity against Trichoderma viride MTCC 1107 after 48 hrs; assay type: functional; settings: MTCC 1107, 48 h

COc1cc(/C=C/C(O)=C/C(/C=C/c2ccc(O)c(OC)c2)=N/c2ccc(S(=O)(=O)Nc3ccccn3)cc2)ccc1O
zone of inhibition at 20 µM (Trichoderma viride [1]): 10 mm
zone of inhibition at 80 µM (Curvularia lunata [2]): 12 mm
zone of inhibition at 80 µM (Aspergillus niger [3]): 14 mm
MIC (Pseudomonas aeruginosa [4]): 20 µM (≈ 12 µg/mL)
zone of inhibition at 80 µM (Pseudomonas aeruginosa [5]): 13 mm
zone of inhibition at 40 µM (Trichoderma viride [6]): 13 mm
zone of inhibition at 20 µM (Escherichia coli [7]): 15 mm
MIC (Escherichia coli [8]): 20 µM (≈ 12 µg/mL)
zone of inhibition at 80 µM (Escherichia coli [9]): 20 mm
MIC (Bacillus cereus [10]): 20 µM (≈ 12 µg/mL)
zone of inhibition at 40 µM (Staphylococcus aureus [11]): 17 mm
IC50 (HeLa): 50 µM
inhibition in vivo at 200 mg/kg (Mus musculus): 37%
inhibition zone (IZ) (Aspergillus flavus [12]): inactive
MIC (Curvularia lunata [13]): > 80 µM
zone of inhibition at 20 µM (Bacillus cereus [14]): 11 mm
zone of inhibition at 20 µM (Aspergillus niger [15]): 9 mm
zone of inhibition at 40 µM (Bacillus cereus [16]): 16 mm
MIC (Aspergillus niger [17]): 40 µM (≈ 24 µg/mL)
zone of inhibition at 80 µM (Staphylococcus aureus [18]): 18 mm
zone of inhibition at 40 µM (Curvularia lunata [19]): 9 mm
zone of inhibition at 40 µM (Aspergillus flavus [20]): 9 mm
IC50 (QG-56): 50 µM
zone of inhibition at 40 µM (Pseudomonas aeruginosa [21]): 11 mm
zone of inhibition at 40 µM (Escherichia coli [22]): 19 mm
IC50 (HepG2): 25 µM
MIC (Salmonella typhi [23]): 20 µM (≈ 12 µg/mL)
zone of inhibition at 40 µM (Salmonella typhi [24]): 14 mm
zone of inhibition at 20 µM (Curvularia lunata [25]): 9 mm
zone of inhibition at 40 µM (Aspergillus niger [26]): 12 mm
MIC (Aspergillus flavus [27]): > 80 µM
MIC (Staphylococcus aureus [28]): 20 µM (≈ 12 µg/mL)
diameter of the inhibition zone (DIZ) (Pseudomonas aeruginosa [29]): inactive
zone of inhibition at 80 µM (Aspergillus flavus [30]): 12 mm
zone of inhibition at 80 µM (Bacillus cereus [31]): 19 mm
IC50 (HCT-116): 25 µM
zone of inhibition at 20 µM (Staphylococcus aureus [32]): 11 mm
zone of inhibition at 80 µM (Trichoderma viride [33]): 17 mm
zone of inhibition at 80 µM (Salmonella typhi [34]): 18 mm
zone of inhibition at 20 µM (Salmonella typhi [35]): 11 mm
MIC (Trichoderma viride [36]): 20 µM (≈ 12 µg/mL)

Reference: ChEMBL document CHEMBL2384906, “Biological activity, design, synthesis and structure activity relationship of some novel derivatives of curcumin containing sulfonamides” (Eur J Med Chem, 2013)
